From ChEMBL document CHEMBL1921735, “Antibacterial optimization of 4-aminothiazolyl analogues of the natural product GE2270 A: identification of the cycloalkylcarboxylic acids” (J Med Chem, 2011)
≈ marks a conversion by molar mass, not a printed value. Calls of active or inactive are those of the source.

Legend:
Enterococcus faecalis = test: Antibacterial activity against Enterococcus faecalis ATCC 29212 by CLSI M07-A8 method; type: functional
Procedure, shortened: (§1)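 Broth microdilution MIC run per CLSI M07-A8 (2009).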

Enterococcus faecium = test: Antibacterial activity against Enterococcus faecium 7130724 by CLSI M07-A8 method; type: functional; procedure, shortened: as §1
Streptococcus pneumoniae = test: Antibacterial activity against Streptococcus pneumoniae by CLSI M07-A8 method; type: functional, organism-based; procedure, shortened: as §1
Streptococcus pyogenes = test: Antibacterial activity against Streptococcus pyogenes ATCC BAA-595 by CLSI M07-A8 method; type: functional; procedure, shortened: as §1
Staphylococcus aureus [1] = test: Antibacterial activity against methicillin-resistant Staphylococcus aureus isolate A4.018 by CLSI M07-A8 method; type: functional
Staphylococcus aureus [2] = test: Antibacterial activity against GE2270-A-resistant Staphylococcus aureus harboring tufA G258D mutant gene by CLSI M07-A8 method; type: functional

SMILES	MIC (Enterococcus faecalis) [µg/mL]	MIC (Enterococcus faecium) [µg/mL]	Activity (Streptococcus pneumoniae)	MIC (Streptococcus pyogenes) [µg/mL]	MIC (Staphylococcus aureus [1]) [µg/mL]	MIC (Staphylococcus aureus [2]) [µg/mL]	Activity (Staphylococcus aureus [2])
CNC(=O)C[C@@H]1NC(=O)c2csc(n2)-c2ccc(-c3nc(NC(=O)[C@H]4CC[C@@H]4C(=O)O)cs3)nc2-c2csc(n2)-c2csc(n2)[C@H]([C@@H](O)c2ccccc2)NC(=O)CNC(=O)c2nc(sc2COC)[C@H](C(C)C)NC(=O)c2nc1sc2C	0.25 (≈ 0.205 µM)	0.5 (≈ 0.409 µM)	Active	4 (≈ 3.27 µM)	0.25 (≈ 0.205 µM)		
CNC(=O)C[C@@H]1NC(=O)c2csc(n2)-c2ccc(-c3nc(NC(=O)c4ccc(C(=O)O)nc4)cs3)nc2-c2csc(n2)-c2csc(n2)[C@H]([C@@H](O)c2ccccc2)NC(=O)CNC(=O)c2nc(sc2COC)[C@H](C(C)C)NC(=O)c2nc1sc2C	4 (≈ 3.21 µM)	8 (≈ 6.42 µM)	Active	> 32	4 (≈ 3.21 µM)		
CNC(=O)C[C@@H]1NC(=O)c2csc(n2)-c2ccc(-c3nc(NS(C)(=O)=O)cs3)nc2-c2csc(n2)-c2csc(n2)[C@H]([C@@H](O)c2ccccc2)NC(=O)CNC(=O)c2nc(sc2COC)[C@H](C(C)C)NC(=O)c2nc1sc2C	2 (≈ 1.7 µM)	4 (≈ 3.41 µM)	Active	> 32	2 (≈ 1.7 µM)	> 32	
CNC(=O)C[C@@H]1NC(=O)c2csc(n2)-c2ccc(-c3nc(NC(=O)CC[C@H](N)C(=O)O)cs3)nc2-c2csc(n2)-c2csc(n2)[C@H]([C@@H](O)c2ccccc2)NC(=O)CNC(=O)c2nc(sc2COC)[C@H](C(C)C)NC(=O)c2nc1sc2C	> 32	> 32	Active	> 32	> 32		inactive
CNC(=O)C[C@@H]1NC(=O)c2csc(n2)-c2ccc(-c3nc(NC(=O)CC[C@@H](C)C(=O)O)cs3)nc2-c2csc(n2)-c2csc(n2)[C@H]([C@@H](O)c2ccccc2)NC(=O)CNC(=O)c2nc(sc2COC)[C@H](C(C)C)NC(=O)c2nc1sc2C	0.125 (≈ 0.102 µM)	0.25 (≈ 0.204 µM)	Active	4 (≈ 3.27 µM)	0.25 (≈ 0.204 µM)		inactive
CNC(=O)C[C@@H]1NC(=O)c2csc(n2)-c2ccc(-c3nc(NC(=O)OCCCN)cs3)nc2-c2csc(n2)-c2csc(n2)[C@H]([C@@H](O)c2ccccc2)NC(=O)CNC(=O)c2nc(sc2COC)[C@H](C(C)C)NC(=O)c2nc1sc2C	1 (≈ 0.835 µM)	1 (≈ 0.835 µM)	Active	16 (≈ 13.4 µM)	1 (≈ 0.835 µM)		inactive
CNC(=O)C[C@@H]1NC(=O)c2csc(n2)-c2ccc(-c3nc(NS(N)(=O)=O)cs3)nc2-c2csc(n2)-c2csc(n2)[C@H]([C@@H](O)c2ccccc2)NC(=O)CNC(=O)c2nc(sc2COC)[C@H](C(C)C)NC(=O)c2nc1sc2C	2 (≈ 1.7 µM)	4 (≈ 3.4 µM)	Active	> 32	4 (≈ 3.4 µM)	> 32	
CNC(=O)C[C@@H]1NC(=O)c2csc(n2)-c2ccc(-c3nc(NC(=O)OCCN4CCOCC4)cs3)nc2-c2csc(n2)-c2csc(n2)[C@H]([C@@H](O)c2ccccc2)NC(=O)CNC(=O)c2nc(sc2COC)[C@H](C(C)C)NC(=O)c2nc1sc2C	0.5 (≈ 0.399 µM)	0.5 (≈ 0.399 µM)	Active	> 32	1 (≈ 0.798 µM)		inactive
CNC(=O)C[C@@H]1NC(=O)c2csc(n2)-c2ccc(-c3nc(NC(=O)OCC(C)(C)N)cs3)nc2-c2csc(n2)-c2csc(n2)[C@H]([C@@H](O)c2ccccc2)NC(=O)CNC(=O)c2nc(sc2COC)[C@H](C(C)C)NC(=O)c2nc1sc2C	1 (≈ 0.825 µM)	1 (≈ 0.825 µM)	Active	8 (≈ 6.6 µM)	2 (≈ 1.65 µM)		inactive
CNC(=O)C[C@@H]1NC(=O)c2csc(n2)-c2ccc(-c3nc(NC(=O)OC4CC(C)(C)NC(C)(C)C4)cs3)nc2-c2csc(n2)-c2csc(n2)[C@H]([C@@H](O)c2ccccc2)NC(=O)CNC(=O)c2nc(sc2COC)[C@H](C(C)C)NC(=O)c2nc1sc2C	1 (≈ 0.781 µM)	0.5 (≈ 0.391 µM)	Active	8 (≈ 6.25 µM)	1 (≈ 0.781 µM)		inactive
CNC(=O)C[C@@H]1NC(=O)c2csc(n2)-c2ccc(-c3nc(NC(=O)c4ccnc(C(=O)O)c4)cs3)nc2-c2csc(n2)-c2csc(n2)[C@H]([C@@H](O)c2ccccc2)NC(=O)CNC(=O)c2nc(sc2COC)[C@H](C(C)C)NC(=O)c2nc1sc2C	2 (≈ 1.61 µM)	8 (≈ 6.42 µM)	Active	> 32	8 (≈ 6.42 µM)		
CNC(=O)C[C@@H]1NC(=O)c2csc(n2)-c2ccc(-c3nc(NC(=O)c4ccc(C(=O)O)cc4)cs3)nc2-c2csc(n2)-c2csc(n2)[C@H]([C@@H](O)c2ccccc2)NC(=O)CNC(=O)c2nc(sc2COC)[C@H](C(C)C)NC(=O)c2nc1sc2C	0.125 (≈ 0.1 µM)	0.125 (≈ 0.1 µM)	Active	4 (≈ 3.21 µM)	0.125 (≈ 0.1 µM)		
CNC(=O)C[C@@H]1NC(=O)c2csc(n2)-c2ccc(-c3nc(NC(=O)C(C)(C)CCCC(C)(C)C(=O)O)cs3)nc2-c2csc(n2)-c2csc(n2)[C@H]([C@@H](O)c2ccccc2)NC(=O)CNC(=O)c2nc(sc2COC)[C@H](C(C)C)NC(=O)c2nc1sc2C	1 (≈ 0.772 µM)	1 (≈ 0.772 µM)	Active	> 32	4 (≈ 3.09 µM)		inactive
CNC(=O)C[C@@H]1NC(=O)c2csc(n2)-c2ccc(-c3nc(NC(=O)O[C@H]4C[C@H](C(=O)O)C4)cs3)nc2-c2csc(n2)-c2csc(n2)[C@H]([C@@H](O)c2ccccc2)NC(=O)CNC(=O)c2nc(sc2COC)[C@H](C(C)C)NC(=O)c2nc1sc2C	0.06 (≈ 0.0484 µM)	0.06 (≈ 0.0484 µM)	Active	2 (≈ 1.61 µM)	0.125 (≈ 0.101 µM)		
CNC(=O)C[C@@H]1NC(=O)c2csc(n2)-c2ccc(-c3nc(NC(=O)O[C@H]4C[C@@H](C(=O)O)C[C@@H]4N)cs3)nc2-c2csc(n2)-c2csc(n2)[C@H]([C@@H](O)c2ccccc2)NC(=O)CNC(=O)c2nc(sc2COC)[C@H](C(C)C)NC(=O)c2nc1sc2C	1 (≈ 0.789 µM)	4 (≈ 3.16 µM)	Active	2 (≈ 1.58 µM)	2 (≈ 1.58 µM)		
CNC(=O)C[C@@H]1NC(=O)c2csc(n2)-c2ccc(-c3nc(NC(=O)[C@H]4CC[C@@H](C(=O)O)C4)cs3)nc2-c2csc(n2)-c2csc(n2)[C@H]([C@@H](O)c2ccccc2)NC(=O)CNC(=O)c2nc(sc2COC)[C@H](C(C)C)NC(=O)c2nc1sc2C	0.25 (≈ 0.202 µM)	0.25 (≈ 0.202 µM)	Active	4 (≈ 3.23 µM)	0.25 (≈ 0.202 µM)		
CNC(=O)C[C@@H]1NC(=O)c2csc(n2)-c2ccc(-c3nc(NC(=O)[C@H]4CC[C@@H](C(=O)O)CC4)cs3)nc2-c2csc(n2)-c2csc(n2)[C@H]([C@@H](O)c2ccccc2)NC(=O)CNC(=O)c2nc(sc2COC)[C@H](C(C)C)NC(=O)c2nc1sc2C	0.125 (≈ 0.1 µM)	0.25 (≈ 0.2 µM)	Active	4 (≈ 3.2 µM)	0.25 (≈ 0.2 µM)		
CNC(=O)C[C@@H]1NC(=O)c2csc(n2)-c2ccc(-c3nc(C4=N[C@H](C(=O)N5CCC[C@H]5C(N)=O)CO4)cs3)nc2-c2csc(n2)-c2csc(n2)[C@H]([C@@H](O)c2ccccc2)NC(=O)CNC(=O)c2nc(sc2COC)[C@H](C(C)C)NC(=O)c2nc1sc2C	0.5 (≈ 0.387 µM)	0.25 (≈ 0.194 µM)	Active	1 (≈ 0.775 µM)	0.25 (≈ 0.194 µM)		
CNC(=O)C[C@@H]1NC(=O)c2csc(n2)-c2ccc(-c3nc(NC(=O)O[C@H]4CC[C@@H](C(=O)O)CC4)cs3)nc2-c2csc(n2)-c2csc(n2)[C@H]([C@@H](O)c2ccccc2)NC(=O)CNC(=O)c2nc(sc2COC)[C@H](C(C)C)NC(=O)c2nc1sc2C	0.125 (≈ 0.0987 µM)	0.125 (≈ 0.0987 µM)	Active	1 (≈ 0.79 µM)	0.125 (≈ 0.0987 µM)		
CNC(=O)C[C@@H]1NC(=O)c2csc(n2)-c2ccc(-c3nc(NC(=O)C45CCC(C(=O)O)(CC4)CC5)cs3)nc2-c2csc(n2)-c2csc(n2)[C@H]([C@@H](O)c2ccccc2)NC(=O)CNC(=O)c2nc(sc2COC)[C@H](C(C)C)NC(=O)c2nc1sc2C	0.125 (≈ 0.0979 µM)	0.25 (≈ 0.196 µM)	Active	4 (≈ 3.13 µM)	0.25 (≈ 0.196 µM)		
